Sampled rows, rich in hits. Any-hit rate of the full collection: about 2.7%.
HIV Env fusion – inhibitors of HIV Env-mediated cell fusion. actives 1.1% (n = 360,000). HeLa-JRFL Env/CEM21 cell fusion, luciferase. AID 651610. inhibition, % at 12.3 µM;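 active = mean replicate inhibition score of at least 50 and every replicate individually at or above 50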
F508del corr – correctors of CFTR F508del function in bronchial epithelial cells; CFBE cells, YFP halide quenching; stimulated with forskolin plus potentiator P3; % fluorescence drop versus neutral controls; activity (quench increase), % at 7.58 µM; actives 0.36% (n = 350,000); AID 720511;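 active = mean added fluorescence quench of at least 8% versus neutral control, with both replicates also reaching 8%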;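 note: cells transiently co-express mutant CFTR-F508del with the halide-sensitive YFP; corrector assay measuring rescue of mutant channel to the surface after 24 h compound exposure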
E-selectin induc – E-selectin induction on HUVECs. HUVEC E-selectin immunofluorescence imaging; normalized: neutral wells 0, TNF-alpha wells 100. actives 0.37% (n = 260,000). P16581. activation, % at 7.58 µM. AID 686992;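 active = mean E-selectin-positive cell signal at least 10% of the positive control, reached in at least 60% of replicates, without over 20% cell loss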
Target sequence (P16581 whole entry, looked up): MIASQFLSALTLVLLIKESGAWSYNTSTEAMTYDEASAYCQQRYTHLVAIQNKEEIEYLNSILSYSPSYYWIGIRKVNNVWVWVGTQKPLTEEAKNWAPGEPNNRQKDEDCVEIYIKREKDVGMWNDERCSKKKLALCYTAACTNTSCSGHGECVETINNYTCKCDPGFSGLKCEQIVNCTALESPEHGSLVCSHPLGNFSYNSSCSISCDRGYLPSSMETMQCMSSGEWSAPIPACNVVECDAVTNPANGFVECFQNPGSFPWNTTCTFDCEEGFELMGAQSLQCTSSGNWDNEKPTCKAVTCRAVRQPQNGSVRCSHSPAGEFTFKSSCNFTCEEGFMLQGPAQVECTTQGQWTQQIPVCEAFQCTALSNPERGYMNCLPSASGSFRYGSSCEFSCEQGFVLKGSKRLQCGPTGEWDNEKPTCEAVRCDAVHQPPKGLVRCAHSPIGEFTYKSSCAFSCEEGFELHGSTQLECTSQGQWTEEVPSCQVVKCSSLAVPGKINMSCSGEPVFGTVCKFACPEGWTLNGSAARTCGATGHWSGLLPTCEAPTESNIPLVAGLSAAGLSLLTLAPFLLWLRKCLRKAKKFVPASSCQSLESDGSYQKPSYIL
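Test system: HUVEC; input: 3,000 HUVEC/well; measured by: immunofluorescence imaging; read-out: % PE-positive cells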
S100A4 MyoIIA – S100A4-myosin IIA interaction inhibition | actives 0.14% (n = 360,000) | P26447 | AID 652163 | S100A4/TAMRA-MyoIIA peptide fluorescence polarization | inhibition, % at 10.7 µM;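 active = mean inhibition of at least 70% across replicates, with every replicate also reaching that level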
Target sequence (P26447 whole entry, looked up): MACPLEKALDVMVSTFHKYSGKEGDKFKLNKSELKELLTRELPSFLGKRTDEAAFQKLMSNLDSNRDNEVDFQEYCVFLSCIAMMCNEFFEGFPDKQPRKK
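Material: S100A4 monomer protein / Buffer or medium: 50 mM HEPES pH 7.2, 10 mM CaCl2, 100 mM KCl / Times: 5 min incubation before reading / Benchmarks: neutral control DMSO, positive control TFP / Reagent: labelled myosin peptide probe, 5 nM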
FGF22 binding – binders of recombinant human FGF22 by thermal shift; Q9HCT0; SYPRO orange fluorescence; percent of sucrose octasulfate shift, DMSO zero; activity (Tm shift, normalised), % at 9.99 µM; actives 1.5% (n = 340,000); AID 651658;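 active = mean Tm shift, scaled 0 neutral to 100 positive control, at about 1.3% or above, every replicate too, limit read from the data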
Large screens that a line does not name were inactive; [ ] = remark or other dose.

O=C1Nc2ccc(Br)cc2/C1=N\N=C\C1=C(N2CCOCC2)C(=C/c2ccccc2)/CC1	none
O=[N+]([O-])c1ccc(/C=C/C2=NN(c3ccccc3)C(c3ccco3)C2)o1 (configuration not stated)	F508del corr 16 (no result: E-selectin induc)
CCOC(=O)C1CCCN(c2nc3ccccc3nc2NS(=O)(=O)c2ccc(C)cc2)C1 (configuration not stated)	F508del corr 21
CNC(=S)N1N=C(c2ccc(C)cc2)CC1c1ccc(N(C)C)cc1 (configuration not stated)	FGF22 binding 44
C[C@@H]1CN([C@@H](C)CO)C(=O)c2cccc(NC(=O)Nc3ccc(C(F)(F)F)cc3)c2O[C@H]1CN(C)Cc1ccc(C(F)(F)F)cc1	HIV Env fusion 76[16.7 µM]
CN(CC1CCCO1)S(=O)(=O)c1ccc(C(=O)Nc2nnc(-c3ccccc3)o2)cc1 (configuration not stated)	F508del corr 8.2
CCCNC(=O)C[C@H]1C[C@@H]2c3cc(NC(=O)CN(C)C)ccc3O[C@@H]2[C@H](CO)O1	none (no result: S100A4 MyoIIA)
COc1ccc(C2=NS(=O)(=O)N(C)C(C(=O)N3CCCCC3C)=C2)cc1 (configuration not stated)	HIV Env fusion 60.1 (no result: E-selectin induc)
O=S(=O)(NC(=S)NC1CCCCC1)c1ccccc1	none
O=C(O)c1cc(-c2ccc(/C=N/N3C(=O)C4C5C=CC(C6CC56)C4C3=O)o2)ccc1Cl (configuration not stated)	FGF22 binding 43.2 (no result: F508del corr, E-selectin induc)
COc1ccc(NC(=O)C2(C)Cc3c(-c4ccc5c(c4)OCO5)ccnc3O2)cn1 (configuration not stated)	FGF22 binding 44
COc1cccc2cccc(/C=N/n3cnnc3)c12	FGF22 binding 43 (no result: E-selectin induc)
COCc1[nH]nc2c1C(c1ccc(Br)cc1)N(Cc1ccccc1)C2=O (configuration not stated)	none
COc1cccc(CNCCc2c[nH]c3ccccc23)c1OCc1ccccc1	none (no result: HIV Env fusion, E-selectin induc)
Nc1ccccc1SCc1csc(-c2ccc(Cl)cc2)n1	none
CN1c2ccc(-c3ccccc3)cc2[C@H]2[C@H](CCN2C(=O)c2ccccc2)[C@@H]1CO	none (no result: HIV Env fusion)
Cc1ccc(-c2[nH]ncc2CNCCc2cnn(-c3ccccc3)c2)cc1C	HIV Env fusion 66
Cc1onc(-c2ccccc2)c1C(=O)NC(=S)Nc1sc2c(c1C#N)CCCC2	none (no result: E-selectin induc)
Cc1ccc2c(c1)sc(C)[n+]2CCCS(=O)(=O)[O-]	FGF22 binding 43.1
Cc1ccc(S(=O)(=O)Nc2cccc3c2O[C@H](CN(C)Cc2ccc(Cl)c(Cl)c2)[C@@H](C)CN([C@@H](C)CO)C3=O)cc1	none (no result: S100A4 MyoIIA, FGF22 binding)
O=C(NCc1cc(C(F)(F)F)cc(C(F)(F)F)c1)C1CC(c2ccc(C(F)(F)F)cc2)=NO1 (configuration not stated)	FGF22 binding 41.2
CCCN1C[C@@H](C)[C@H](OC)CN(C)C(=O)c2cc(NC(=O)C3CC3)ccc2OC[C@H]1C	none (no result: HIV Env fusion)
C[C@@H]1CN([C@@H](C)CO)C(=O)c2cccc(NS(=O)(=O)c3cn(C)cn3)c2O[C@H]1CN(C)CC1CC1	none
Cc1cccc(N(Cc2cc(=O)[nH]c3ccccc23)C(=O)CCl)c1	HIV Env fusion 81.6 (no result: E-selectin induc)
Cc1cc(C(=O)CSc2nnc3ccccn23)c(C)n1-c1ccccc1	HIV Env fusion 61 (no result: F508del corr, E-selectin induc, S100A4 MyoIIA, FGF22 binding)
COc1ccc(NC(=O)CSc2ccc(NC(C)=O)cc2)cc1S(=O)(=O)N1CCOCC1	none
CO[C@@H]1CN(C)C(=O)c2ccc(NS(C)(=O)=O)cc2OC[C@H](C)N(Cc2ccccn2)C[C@H]1C	none (no result: HIV Env fusion)
CN(c1ccccc1)S(=O)(=O)c1cccc(NC(=O)C2=NNC(=O)CC2)c1	HIV Env fusion 64
COc1cccc(NC(=O)N2CC3(C2)[C@H](c2ccccc2)[C@H](CO)N3C(=O)C2CCC2)c1	none (no result: HIV Env fusion, S100A4 MyoIIA, FGF22 binding)
C#CCCCCCCCCC(=O)NCCCC	FGF22 binding 43
COc1ccc(CN(C)C[C@@H]2OCCCC[C@H](C)Oc3ccc(NC(=O)Nc4ccc(OC)cc4)cc3C(=O)N([C@@H](C)CO)C[C@@H]2C)cc1	HIV Env fusion 64[16.7 µM]
C[C@H]1CCCCO[C@H](CN(C)S(=O)(=O)c2ccc(F)cc2)[C@@H](C)CN([C@@H](C)CO)C(=O)c2cc(NS(=O)(=O)c3ccccc3)ccc2O1	S100A4 MyoIIA 113
COc1ccc(CN(C)C[C@@H]2OCCCC[C@H](C)Oc3ccc(NS(=O)(=O)c4ccc(Cl)cc4)cc3C(=O)N([C@@H](C)CO)C[C@H]2C)cc1	none (no result: E-selectin induc)
O=[N+]([O-])c1cc(C(F)(F)F)cc([N+](=O)[O-])c1NCCNC(=S)Nc1ccc(Cl)c(Cl)c1	HIV Env fusion 57 (no result: E-selectin induc)
CC1=C(C#N)C(=O)NC(=O)/C1=C\c1ccc(-c2cc(C)c(C)cc2[N+](=O)[O-])o1	FGF22 binding 1.6 (no result: E-selectin induc)
CCC(=O)N1CC[C@@H]2[C@H](CO)Nc3ccc(-c4cccc(C#N)c4)cc3[C@@H]21	none (no result: HIV Env fusion, S100A4 MyoIIA)
COc1ccc(NC(=O)NCCCN2CCN(c3cc(C)ccc3C)CC2)cc1	HIV Env fusion 59
Cc1ccccc1S(=O)(=O)N(C)C[C@@H]1OCc2ccccc2-c2c(n(C)c3ccccc23)C(=O)N([C@H](C)CO)C[C@@H]1C	HIV Env fusion 74
COc1ccc(CCn2c(NN=C(C)C)nc3c2c(=O)[nH]c(=O)n3C)cc1	F508del corr 9.8 (no result: E-selectin induc)
CC(=O)Nc1ccc(SC(Sc2ccc(NC(C)=O)cc2)c2ccccc2)cc1	FGF22 binding 1.4 (no result: HIV Env fusion)
N#Cc1cccc(-c2ccc(C3[C@H]4CNC[C@@H]3N4Cc3ccc(F)cc3)cc2)c1 (some centres not stated)	none (no result: HIV Env fusion, FGF22 binding)
C[C@@H]1CCCCO[C@H](CN(C)C(=O)Nc2ccccc2)[C@H](C)CN([C@H](C)CO)C(=O)c2cc(NC(=O)Nc3ccc(C(F)(F)F)cc3)ccc2O1	none (no result: HIV Env fusion, F508del corr, S100A4 MyoIIA, FGF22 binding)
CC(=NNC(=S)Nc1ccccc1Cl)c1ccccn1	HIV Env fusion 63
CC(=O)NC(C)c1nc2ccccc2n1CC(=O)N1C(C)CCCC1C (configuration not stated)	FGF22 binding 44 (no result: E-selectin induc)
O=C(C1=NN[C@@H]2C(=O)N(c3ccccc3C(F)(F)F)C(=O)[C@H]12)c1cnccn1	E-selectin induc 27
O=C(CN1CCN(Cc2ccccc2)C1=O)NCCCN1CCOCC1	none
O=C(Nc1ccccc1F)N1C[C@H]2[C@@H](c3ccccc31)[C@H](CO)N2C(=O)c1ccccc1F	none (no result: HIV Env fusion)
C[C@H](CO)N1C[C@H](C)[C@H](CN(C)S(=O)(=O)c2cn(C)cn2)Oc2ccc(NS(=O)(=O)c3ccccc3)cc2CC1=O	none
Cc1ccc(S(=O)(=O)N[C@@H]2CC[C@H](CC(=O)NC3CCCCC3)O[C@@H]2CO)cc1	none
COc1cc(/C=C/C(=O)O)ccc1S(=O)(=O)N1CCCc2ccccc21	FGF22 binding 43.5 (no result: E-selectin induc)
CC(=NCCc1c(C)[nH]c2ccc(C)cc12)C1=C(O)CC(c2ccccc2)CC1=O (configuration not stated)	none (no result: F508del corr, E-selectin induc, S100A4 MyoIIA, FGF22 binding)
CN(CCOC(=O)c1cccc(F)c1)Cc1ccccc1	FGF22 binding 43.5 (no result: E-selectin induc)

Assay outcomes as filed in PubChem.
